# From publication PMC5609517 (Chemical Science, 2017)
# Tests used:
# [1] = assay type: physicochemical; settings: solutions in aqueous media at pH < 7, prolonged periods (>1 week)
# [2] = system: MDCK cells; test: Imaging of carbon monoxide in living cells with fluorescent probe COP-1; assay type: cell-based, Canine; settings: 10 μM, at 8 and 37 °C, against respective iCORM (50 μM)
# Outline: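 MDCK cells exposed at 37 °C and at 8 °C to test compound (10 μM) or to its CO-depleted product (iCORM, 50 μM) as comparator. Intracellular CO was detected with the CO-selective fluorescent probe COP-1, read as intracellular fluorescence.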
smiles,measurement,setting,value
CC12C(=O)C(C)(C(c3ccccc3)=C1c1ccccc1)C1(Br)C(=O)N(CCNCCN)C(=O)C21.O=C(O)C(F)(F)F.O=C(O)C(F)(F)F (centres unmarked) [oCOm-23],formation of the corresponding iCORM,[1],no sign of the formation
same,CO delivery to cells / increased intracellular CO levels (COP-1),[2],confirmed
